37 variants from the RNAGym collection of RNA variant scans (doi:10.1126/science.aae0568) can be followed below.

To fix the notation:
B1: tRNA (parent)
chain: GUUCCGUUGGCGUAAUGGUAACGCGUCUCCCUCCUAAGGAGAAGACUGCGGGUUCGAGUCCCGUACGGAACG

Variants at the floor of the assay were thinned out.

The variants in the series derive from B1. Put plainly: yeast fitness relative to wild type (ratio to wild type); higher = fitter; tRNA-Arg(CCU), competitive growth, 37 C, YPD. An outline of the steps: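 Start and end populations of a pooled competition were compared by 100-nucleotide paired-end sequencing of gene amplicons. The Saccharomyces cerevisiae strains carried tRNA-Arg(CCU) gene variants at the native genomic locus, synthesised with a 3% per-site mutation rate at 69 sites, and competed in YPD at 37°C for 24 hours in six parallel replicates. Darwinian fitness relative to wild type was based on the change in genotype frequencies. Genotypes required ≥ 100 starting reads, and estimates < 0.5 were set to 0.5.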
Consider GUUCCGUUGGCGUAAUGGUAUCGCGUCUCCUUCCUAAGGAGAAGACUGCGGAUUCGAGUCCCGUACGGAACG [A21U C31U G52A], for which the yeast fitness worked out at 0.602.

For the variant GUUCCGUUGGCGUAAUGGUAUCGCGUGUCACUCCUAAGGAGAAGACUGCGGGUUCGAGUCCCGUACAGAACG [A21U C27G C30A G67A], the yeast fitness is not above 0.5.

As for GUUCCGUUGGCGUAAUGGUAUCGCGUCUCCCUAGUAAGGAGAAGACUGCGCGUUCGAGUCCCGUACGGAACG [A21U C33A C34G G51C], the yeast fitness was not above 0.5.

For the variant GUUCCGUUGGCGUAAUGGUAUUGCGUCUCCCUCCUAAGGAGAAGACUGAGGGUUCGAGUCCCGUACGGAACG [A21U C22U C49A], the yeast fitness came out at 0.56.

Turning to GUUCCGUUGGCGUAAUGGUAUCGCGUAUCCCUCCUAAGGAGAAGACUGCCGCUUCGAGUCCCGUACCGAACG [A21U C27A G50C G52C G67C], the yeast fitness is not above 0.5.

Turning to GUUCCGUUGGCGUAAUGGUAUUGCGUCUCCCUCCUAAGGAGAAGACUACGGGUUCGUGUCCCGUACGGAACG [A21U C22U G48A A57U], the yeast fitness is not above 0.5.

As for GUUCCGUUGGCGUAAUGGUAUCGCGUCUCCGUGCUAAGGAGAAGACUGCGGGUUCGAGUACCGUACGGAACG [A21U C31G C33G C60A], the yeast fitness stood at 0.543.

Regarding GUUCCGUUGGCGUAAUGGUAUCGCGUCUACCUCCUGAGGAGAAGACUGCGGGUUCGAAUCCCGUAUGGAACG [A21U C29A A36G G58A C66U], the yeast fitness was not above 0.5.

Consider GUUCCGUUGGCGUAAUGGUAUCGCGUCUCUCUCCUAAGCAGAGGAGUGCGGGUACGAGUCCGGUACGGAACG [A21U C30U G39C A43G C46G U54A C62G], for which the yeast fitness was not above 0.5.

As for GUUCCGUUGGCGUAAUGGUAUUGCGUCUCCCUCCUAAGGAGAAGACUGAGGGUUCGAGUCCCGUACAGAACG [A21U C22U C49A G67A], the yeast fitness is not above 0.5.

In the case of GUUCCGUUGGCGUAAUGGUAUUGCGUCUCCCACCUAAGGAGAAGACUGGGGGUUCGAGUCCCGUACGGAACG [A21U C22U U32A C49G], the yeast fitness is not above 0.5.

Consider GUUCCGUUGGCGUAAUGGUAUCGCGUCUGCCUCCUAAGGAGAAGACUGGGGGUUCGAGUCCCGUACGGAUCG [A21U C29G C49G A70U], for which the yeast fitness was not above 0.5.

With GUUCCGUUGGCGUAAUGGUAUCGCGUCUGCGUCCUAAGGAGAUGACUGCGGGUUCGAGUUCCGUACGGAACG [A21U C29G C31G A43U C60U], the yeast fitness turned out to be 0.586.

Turning to GUUCCGUUGGCGUAAUGGUAUCGCGUCUGCCUCCUAAGGAGAAGACUGCGGGUUCGACUCCCGUACGGAACG [A21U C29G G58C], the yeast fitness was found to be 0.502.

Turning to GUUCCGUUGGCGUAAUGGUAUCGCGUCUGCCUCCUAAGGAGAAGACUGCGGGUUCGAAUCCCGUACGGAACG [A21U C29G G58A], the yeast fitness was not above 0.5.

As to GUUCCGUUGGCGUAAUGGUAUCGCGUGUCACUCCUAAGGAGAAGACUGCGGGUUCGAGUCCCGUACGGAACG [A21U C27G C30A], the yeast fitness amounted to 0.514.

For the variant GUUCCGUUGGCGUAAUGGUAUCGCGUGUCCCUUAUAAGGAGAAGACUGCGGGUUCGAGUCUCGUACGGAACG [A21U C27G C33U C34A C61U], the yeast fitness was not above 0.5.

As to GUUCCGUUGGCGUAAUGGUAUCGCGUCUCCUUCCUAAGGAGAAGACUGCGGGUUCGAGUCCCGUACGGAACG [A21U C31U], the yeast fitness is 0.717.

Turning to GUUCCGUUGGCGUAAUGGUAUCGGGUCUCCCUCCUAAGGAGAAGACAGCGGGUUCGAGUCCCGUACGGAACG [A21U C24G U47A], the yeast fitness was not above 0.5.

As for GUUCCGUUGGCGUAAUGGUAUCGUGUCUCCCUCCUAAGGAGAAGACUGCGGGUUCGAGUCCCGUACGGAACG [A21U C24U], the yeast fitness is 0.703.

On to GUUCCGUUGGCGUAAUGGUAUCGGGUCUCCCUCCUAAGGAGAAGACUGCGGGUUCGAGUCCCGUACGGAACG [A21U C24G], for which the yeast fitness was not above 0.5.

Regarding GUUCCGUUGGCGUAAUGGUAUCGAGUCUCCCUCCUAAGGAGAAGACUGCGGGUUCGAGUCCCGUACGGAACG [A21U C24A], the yeast fitness turned out to be 0.578.

Turning to GUUCCGUUGGCGUAAUGGUAUCGUGUCUCCCUCCUAAGGAGAAGACUGCGGGUUCCAGUCCCACACCGAACG [A21U C24U G56C G63A U64C G67C], the yeast fitness was not above 0.5.

For GUUCCGUUGGCGUAAUGGUAUCGAGUCUCAGUCCUAAGGAGAUGACUGCGGGUGCGAGUCCGGUACGGAACG [A21U C24A C30A C31G A43U U54G C62G], the yeast fitness was not above 0.5.

With GUUCCGUUGGCGUAAUGGUAUCGGGUCUGCCUCCUAAGGAGAAGACUGUGGGUUCGAGUCCCGUACGGAACG [A21U C24G C29G C49U], the yeast fitness was not above 0.5.

In the case of GUUCCGUUGGCGUAAUGGUAUCGCGUCUGCCUCCUAAGGAGAAGACUGCGGGUUCGUGUCCCGUCCGGAACG [A21U C29G A57U A65C], the yeast fitness is not above 0.5.

Take GUUCCGUUGGCGUAAUGGUAUCGAGUAUCCCCCCUAAGGAGAAGACUGCGGGUUCGAGUCCCGAACGGAACG [A21U C24A C27A U32C U64A]: the yeast fitness is not above 0.5.

Consider GUUCCGUUGGCGUAAUGGUAUCGCGUCUCACUCCCAAGGGGAAGACUGCGGGUUCGAGUCCCGUACGGAACG [A21U C30A U35C A40G], for which the yeast fitness is not above 0.5.

On to GUUCCGUUGGCGUAAUGGUAUCGCGUCUCGCUCUUAAGGAGAAGACUGCGGAUUCGAGUCCCGUCCGGUACG [A21U C30G C34U G52A A65C A69U], for which the yeast fitness was not above 0.5.

As to GUUCCGUUGGCGUAAUGGUAUCGUGUCUCCCUCCUAAGGAGAAGACUGCGGGUUCGAGUCUCGUAUGGAACG [A21U C24U C61U C66U], the yeast fitness is not above 0.5.

With GUUCCGUUGGCGUAAUGGUAUUGCAUCUCCCUCCUAAGGAGAAGACUGAGGGUUCGAGUCCCGUACGGAACG [A21U C22U G25A C49A], the yeast fitness was not above 0.5.

Turning to GUUCCGUUGGCGUAAUGGUAUCGCGUUUCCCUCCUAUGGAGAAGACUGCGGGUUCGAGUGCCGUACGGAACG [A21U C27U A37U C60G], the yeast fitness was not above 0.5.

With GUUCCGUUGGCGUAAUGGUAUUGCGUCUCCCUCCUAAGGAGAAGACUGCGGGUUUGAGUCCCGUACGGAACG [A21U C22U C55U], the yeast fitness was not above 0.5.

For the variant GUUCCGUUGGCGUAAUGGUAUCGCGUCUCCUUCCUAAGGAGAAGACUGCGGGUGCGAGUCCCGUACGGAACG [A21U C31U U54G], the yeast fitness was not above 0.5.

As for GUUCCGUUGGCGUAAUGGUAUCGAGUCUCCCUCCUAAGGAGACGACUACGGGUUCGAGUCCCGUACGGCACG [A21U C24A A43C G48A A69C], the yeast fitness is not above 0.5.

Take GUUCCGUUGGCGUAAUGGUAUUGCGUCUCGCUCCUAAGGAGAAGACUGCGGGUUAGAGUCCCGUACGGAACG [A21U C22U C30G C55A]: the yeast fitness is not above 0.5.

Consider GUUCCGUUGGCGUAAUGGUAUCGCGUCUCUCUCCUAAGGAGAAGACUACGGGUUCGAGUCCCGUACCGUACG [A21U C30U G48A G67C A69U], for which the yeast fitness is not above 0.5.
